According to ChEMBL document CHEMBL3997766, “Synthesis and pre-clinical studies of new amino-acid ester thiazolide prodrugs” (Eur J Med Chem, 2017):
Each block holds one molecule with its values, some of them ahead of it.

Columns and labels:
[1] = system: Rattus norvegicus; assay: Elimination half life in Sprague-Dawley rat assessed as RM-4848 level in plasma at 30 mg/kg, po administered as single dose; format: ADME, organism-based; settings: in vivo
Summary of the method: (§1)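 Rats in groups of three received one compound as a single oral dose (30 mg/kg) or a single intravenous injection (6 mg/kg), with four compounds studied separately. Serial blood samples were drawn at 5, 10, 15 and 30 min and at 1, 2, 4, 8, 23 and 24 h post-dose. Plasma parent drug and metabolites were quantified and PK parameters were derived.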

[2] = system: Rattus norvegicus; assay: Cmax in Sprague-Dawley rat assessed as RM-4848 level in plasma at 30 mg/kg, po administered as single dose; format: ADME, organism-based; set-up: dose 30 mg/kg, route oral; settings: in vivo; summary of the method: as §1
[3] = system: Rattus norvegicus; assay: AUC (0 to t) in Sprague-Dawley rat assessed as RM-4848 level in plasma at 30 mg/kg, po administered as single dose; format: ADME, organism-based; settings: in vivo; summary of the method: as §1
[4] = system: Rattus norvegicus; assay: Cmax in Sprague-Dawley rat assessed as RM-4848-glucuronide level in plasma at 30 mg/kg, po administered as single dose; format: ADME, organism-based; set-up: dose 30 mg/kg, route oral; settings: in vivo; summary of the method: as §1
[5] = system: Rattus norvegicus; assay: AUC (0 to t) in Sprague-Dawley rat assessed as RM-4848-glucuronide level in plasma at 30 mg/kg, po administered as single dose; format: ADME, organism-based; settings: in vivo; summary of the method: as §1
[6] = system: Rattus norvegicus; assay: Elimination half life in Sprague-Dawley rat assessed as RM-4848-glucuronide level at 30 mg/kg, po administered as single dose; format: ADME, organism-based; settings: in vivo; summary of the method: as §1
[7] = system: Rattus norvegicus; assay: Oral bioavailability in Sprague-Dawley rat assessed as RM-4848 level in plasma at 30 mg/kg administered as single dose; format: ADME, organism-based; settings: in vivo
Summary of the method: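 Groups of three rats received a single oral dose (30 mg/kg) or intravenous dose (6 mg/kg), with serial blood sampling from 5 min to 24 h. Absolute bioavailability came from the AUC after oral versus intravenous dosing, with the AUC corrected for dose to 30 mg/kg.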

[8] = system: Rattus norvegicus; assay: Cmax in Sprague-Dawley rat assessed as RM-4848 level in plasma at 6 mg/kg, iv administered as single dose; format: ADME, organism-based; set-up: dose 6 mg/kg, route intravenous; settings: in vivo; summary of the method: as §1
[9] = system: Rattus norvegicus; assay: AUC (0 to t) in Sprague-Dawley rat assessed as RM-4848 level in plasma at 6 mg/kg, iv administered as single dose; format: ADME, organism-based; settings: in vivo; summary of the method: as §1
[10] = system: Rattus norvegicus; assay: Cmax in Sprague-Dawley rat assessed as RM-4848-glucuronide level at 6 mg/kg, iv administered as single dose; format: ADME, organism-based; set-up: dose 6 mg/kg, route intravenous; settings: in vivo; summary of the method: as §1
[11] = system: Rattus norvegicus; assay: AUC (0 to t) in Sprague-Dawley rat assessed as RM-4848-glucuronide level at 6 mg/kg, iv administered as single dose; format: ADME, organism-based; settings: in vivo; summary of the method: as §1
[12] = system: Plasma; assay: Drug metabolism in Sprague-Dawley rat assessed as RM-4848 formation in plasma at 30 mg/kg, po administered as single dose measured at 0.083 to 4 hrs post dose; format: ADME, organism-based; settings: in vivo; summary of the method: as §1
[13] = system: Plasma; assay: Drug metabolism in Sprague-Dawley rat assessed as RM-4848-glucuronide formation in plasma at 30 mg/kg, po administered as single dose; format: ADME, organism-based; settings: in vivo; summary of the method: as §1
[14] = system: Rattus norvegicus; assay: Tmax in Sprague-Dawley rat assessed as RM-4848 level in plasma at 6.2 mg/kg, iv; format: ADME, organism-based; settings: in vivo
Summary of the method: (§2)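 Rats in groups of three got a single oral dose (30 mg/kg) or a single intravenous injection (6 mg/kg). Serial blood samples were taken at 5, 10, 15 and 30 min and at 1, 2, 4, 8, 23 and 24 h post-dose for plasma drug and glucuronide levels. Bioavailability came from oral versus intravenous AUC after dose correction to 30 mg/kg.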

[15] = system: Rattus norvegicus; assay: Tmax in Sprague-Dawley rat assessed as RM-4848-glucuronide level in plasma at 6.2 mg/kg, iv; format: ADME, organism-based; settings: in vivo; summary of the method: as §2
[16] = system: Rattus norvegicus; assay: Tmax in Sprague-Dawley rat assessed as RM4848-glucuronide level in plasma at 30 mg/kg, po administered as single dose; format: ADME, organism-based; settings: in vivo; summary of the method: as §2
[17] = system: Rattus norvegicus; assay: Elimination half life in Sprague-Dawley rat assessed as RM-4848 level in plasma at 6.2 mg/kg, iv; format: ADME, organism-based; settings: in vivo
[18] = system: Plasma; assay: Drug metabolism in Sprague-Dawley rat assessed as RM-4848-glucuronide formation in plasma at 6.2 mg/kg, iv at 0.083 hrs post dose; format: ADME, organism-based; settings: in vivo
[19] = system: Rattus norvegicus; assay: Elimination half life in Sprague-Dawley rat assessed as RM-4848-glucuronide level at 6.2 mg/kg, iv; format: ADME, organism-based; settings: in vivo
[20] = system: Rattus norvegicus; assay: Drug level in Sprague-Dawley rat treated with RM5038 at 6.4 mg/kg, iv measured at 0.25 to 1 hrs post dose; format: ADME, organism-based; settings: in vivo
[21] = system: Rattus norvegicus; assay: Drug level in Sprague-Dawley rat treated with RM5064 at 6.4 mg/kg, iv measured at 0.25 to 1 hrs post dose; format: ADME, organism-based; settings: in vivo
[22] = Drug excretion in po dosed human urine; format: ADME, organism-based; settings: read-out: Drug excretion
[23] = Drug excretion in po dosed human faeces; format: ADME, organism-based, Feces; settings: read-out: Drug excretion
[24] = Oral bioavailability in human; format: ADME, organism-based; settings: in vivo
[25] = system: Plasma; assay: Drug metabolism in Sprague-Dawley rat assessed as tizoxanide-glucuronide formation in plasma at 30 mg/kg, po administered as single dose measured after 5 mins; format: ADME, organism-based; settings: in vivo
Summary of the method: (§3)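 Plasma tizoxanide and tizoxanide glucuronide were measured and PK parameters derived. AUCs were dose-corrected to 30 mg/kg for bioavailability.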

[26] = system: Rattus norvegicus; assay: Cmax in Sprague-Dawley rat assessed as Tizoxanide level in plasma at 30 mg/kg, po administered as single dose; format: ADME, organism-based; set-up: dose 30 mg/kg, route oral; settings: in vivo; summary of the method: as §1
[27] = system: Rattus norvegicus; assay: AUC (0 to t) in Sprague-Dawley rat assessed as Tizoxanide level at 30 mg/kg, po administered as single dose; format: ADME, organism-based; settings: in vivo; summary of the method: as §3
[28] = system: Rattus norvegicus; assay: Cmax in Sprague-Dawley rat assessed as Tizoxanide level in plasma at 6 mg/kg, iv administered as single dose; format: ADME, organism-based; set-up: dose 6 mg/kg, route intravenous; settings: in vivo; summary of the method: as §1
[29] = system: Rattus norvegicus; assay: Elimination half life in Sprague-Dawley rat assessed as Tizoxanide level in plasma at 6 mg/kg, iv administered as single dose; format: ADME, organism-based; settings: in vivo; summary of the method: as §3
[30] = system: Rattus norvegicus; assay: Cmax in Sprague-Dawley rat assessed as Tizoxanide-glucuronide level in plasma at 6 mg/kg, iv administered as single dose; format: ADME, organism-based; set-up: dose 6 mg/kg, route intravenous; settings: in vivo; summary of the method: as §1
[31] = system: Rattus norvegicus; assay: Tmax in male Sprague-Dawley rat assessed as Tizoxanide-glucuronide level in plasma at 6 mg/kg, iv administered as single dose; format: ADME, organism-based; settings: in vivo; summary of the method: as §3
[32] = system: Rattus norvegicus; assay: AUC (0 to t) in male Sprague-Dawley rat assessed as Tizoxanide-glucuronide level in plasma at 6 mg/kg, iv administered as single dose; format: ADME, organism-based; settings: in vivo; summary of the method: as §3
[33] = system: Rattus norvegicus; assay: Tmax in female Sprague-Dawley rat assessed as Tizoxanide-glucuronide level in plasma at 6 mg/kg, iv administered as single dose; format: ADME, organism-based; settings: in vivo; summary of the method: as §3
[34] = system: Rattus norvegicus; assay: Tmax in male Sprague-Dawley rat assessed as Tizoxanide level in plasma at 30 mg/kg, po; format: ADME, organism-based; settings: in vivo; summary of the method: as §3
[35] = system: Rattus norvegicus; assay: Tmax in female Sprague-Dawley rat assessed as Tizoxanide level in plasma at 30 mg/kg, po; format: ADME, organism-based; settings: in vivo; summary of the method: as §3
[36] = system: Rattus norvegicus; assay: Cmax in Sprague-Dawley rat assessed as tizoxanide-glucuronide level in plasma at 30 mg/kg, po administered as single dose; format: ADME, organism-based; set-up: dose 30 mg/kg, route oral; settings: in vivo; summary of the method: as §1
[37] = system: Rattus norvegicus; assay: Tmax in male Sprague-Dawley rat assessed as tizoxanide-glucuronide level in plasma at 30 mg/kg, po administered as single dose; format: ADME, organism-based; settings: in vivo; summary of the method: as §3
[38] = system: Rattus norvegicus; assay: Tmax in female Sprague-Dawley rat assessed as tizoxanide-glucuronide level in plasma at 30 mg/kg, po administered as single dose; format: ADME, organism-based; settings: in vivo; summary of the method: as §3
[39] = system: Rattus norvegicus; assay: AUC (0 to t) in Sprague-Dawley rat assessed as tizoxanide-glucuronide level in plasma at 30 mg/kg, po administered as single dose; format: ADME, organism-based; settings: in vivo; summary of the method: as §3
[40] = system: Rattus norvegicus; assay: AUC (0 to t) in Sprague-Dawley rat assessed as Tizoxanide level in plasma at 6 mg/kg, iv administered as single dose; format: ADME, organism-based; settings: in vivo; summary of the method: as §3
[41] = Prodrug activation at room temperature after 3 weeks assessed as tizoxanide formation by NMR method

- beta t1/2 [1]: 84 to 156 min
- Cmax [2]: 622 ng/mL
- AUCt [3]: 715 ng·h/mL
- Cmax [4]: 7290 ng/mL
- AUCt [5]: 19400 ng·h/mL
- beta t1/2 [6]: 206 min
- F [7]: 23%
- Cmax [8]: 2650 ng/mL
- AUCt [9]: 631 ng·h/mL
- Cmax [10]: 5570 ng/mL
- AUCt [11]: 7610 ng·h/mL
- Drug metabolism [12]: Metabolite_Detected
- Drug metabolism [13]: Metabolite_Detected
- Tmax [14]: 4.98 min
- Tmax [15]: 15 to 30 min
- Tmax [16]: 30 min
- beta t1/2 [17]: 54.6 min
- Drug metabolism [18]: Metabolite_Detected
- beta t1/2 [19]: 189 min
SMILES: CC(C)(C)[C@H](N)C(=O)Oc1ccccc1C(=O)Nc1ncc(Cl)s1.Cl

- Drug metabolism [20]: Metabolite_Detected
- Drug metabolism [21]: Metabolite_Detected
SMILES: O=C(Nc1ncc(Cl)s1)c1ccccc1O

SMILES: CC(=O)Oc1ccccc1C(=O)Nc1ncc([N+](=O)[O-])s1 [NITAZOXANIDE]
- dose excreted [22]: 33%
- dose excreted [23]: 64%
- bioavailability [24]: ≤ 30%
- Drug metabolism [25]: Metabolite_Detected
- Cmax [26]: 742 ng/mL
- AUCt [27]: 2040 ng·h/mL
- Cmax [28]: 20500 ng/mL
- beta t1/2 [29]: 12 min
- Cmax [30]: 11050 ng/mL
- Tmax [31]: 24 min
- AUCt [32]: 6500 ng·h/mL
- Tmax [33]: 42 min
- Tmax [34]: 42 min
- Tmax [35]: 126 min
- Cmax [36]: 4620 ng/mL
- Tmax [37]: 42 min
- Tmax [38]: 84 min
- AUCt [39]: 15950 ng·h/mL
- AUCt [40]: 14100 ng·h/mL

SMILES: CC(C)[C@H](N)C(=O)Oc1ccccc1C(=O)Nc1ncc([N+](=O)[O-])s1
- Drug metabolism [41]: 20%
